The labels stand for the following.
B1: tRNA (parent)
chain: GUUCCGUUGGCGUAAUGGUAACGCGUCUCCCUCCUAAGGAGAAGACUGCGGGUUCGAGUCCCGUACGGAACG

In this data set the parent is B1. Nature of the data set: yeast fitness, log relative to wild type (ln ratio); higher = fitter; tRNA-Arg(CCU), competitive growth, 37 C, 1 M NaCl. Summed up:
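Two independent transformations put a combinatorial tRNA-Arg(CCU) variant library on a HIS3 centromeric plasmid into BY4742 lacking the chromosomal gene. Pools were grown in SC-HIS at 30 °C for 4 generations, then in SC-HIS 1M NaCl at 37 °C for ~6.5 generations (~26.5 h), with three outputs taken per input. Fitness compares a genotype's generations with the wild type's as a natural log ratio. Those generations are OD-scaled log2 output/input frequencies, inverse-variance weighted across replicates, from 125 bp paired-end Illumina counts.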
Turning to U2G G6U C27U A43C C46U A69G A70U, the “yeast fitness (ln)” value is -0.147.
For the variant U2G G6A A43C C46U A70G C71U, the “yeast fitness (ln)” value was -0.209.
As to G1A U2C G6U C27U A43C C46U C66A A70U C71U, the “yeast fitness (ln)” value is -0.124.
For the variant U2C C66U A70U C71U, the “yeast fitness (ln)” value was -0.152.
Turning to U2G G6A C27U A43C A69G A70G, the “yeast fitness (ln)” value was -0.168.
On to U2G C27U C66U A70U C71U, for which the “yeast fitness (ln)” value was -0.281.
G1A U2C G6A C27U C46U C66U A70U: the “yeast fitness (ln)” value is -0.0971.
With U2C G6U C66U A69G A70U C71U the figure was -0.468; with G1A G6U C27U C46U A69G A70G C71U, -0.335; with G6U C46U A70G C71U, -0.202.
As to U2G G6U C27U A43C C46U A69G A70G C71U, the “yeast fitness (ln)” value was -0.33.
For the variant U2C G6A C27U C46U C66A A70U C71U, the “yeast fitness (ln)” value was -0.172.
G1A U2G C27U C46U A69G A70G: the “yeast fitness (ln)” value is -0.21.
With A69G A70G, the “yeast fitness (ln)” value was -0.0138.
Turning to U2G G6U C27U A43C A70U, the “yeast fitness (ln)” value is -0.207.
Take G6A A69G A70G C71U: the “yeast fitness (ln)” value was -0.263.
On to U2G G6A C27U A43C C46U C66U A69G A70U C71U, for which the “yeast fitness (ln)” value is -0.433.
The result for G1A C27U A43C reads -0.163; that for U2C G6U C27U A43C C46U C66A A70G C71U, -0.0138; that for G1A G6A A43C C46U A70G C71U, -0.214.
A43C A70G C71U: the “yeast fitness (ln)” value was -0.164.
As to U2C G6U C27U, the “yeast fitness (ln)” value was -0.0654.
Take G6A A43C C66U A70U C71U: the “yeast fitness (ln)” value is -0.384.
U2C G6A C27U C71U: the “yeast fitness (ln)” value was -0.212.
The result for U2G G6U A43C C66A C71U reads -0.324; that for U2C C27U A43C C46U C66A A70U, -0.0988; that for G1A U2G G6A C27U A43C C66U A70G C71U, -0.479.
With G6A C27U the figure was -0.0758.
Consider U2G G6U C27U A43C C46U A69G C71U, for which the “yeast fitness (ln)” value was -0.336.
G1A U2C G6U A43C C46U C66A A70U: the “yeast fitness (ln)” value was -0.177.
For G1A G6U C27U A43C C66U A70U C71U, the “yeast fitness (ln)” value was -0.391.
Turning to G1A G6U C27U C46U A70U, the “yeast fitness (ln)” value was -0.274.
For the variant G6A C66U A70G C71U, the “yeast fitness (ln)” value was -0.358.
Regarding G1A G6A C27U A43C A69G A70G, the “yeast fitness (ln)” value was -0.0719.
Take U2G G6U C66A A69G A70G C71U: the “yeast fitness (ln)” value is -0.158.
As to U2C A43C C46U A69G C71U, the “yeast fitness (ln)” value was -0.0944.
Take G1A C46U: the “yeast fitness (ln)” value is -0.0224.
For U2G G6U C27U A43C C46U, the “yeast fitness (ln)” value is -0.127.
For the variant G1A C27U C46U A70G, the “yeast fitness (ln)” value is -0.175.
With G1A A43C A69G C71U the figure was -0.0687.
For U2G G6U C27U A43C C46U C66A A69G A70G C71U, the “yeast fitness (ln)” value is -0.279.
As for U2G G6A C27U C66U A70U C71U, the “yeast fitness (ln)” value was -0.364.
As for G1A C27U C46U C66U A69G A70U C71U, the “yeast fitness (ln)” value is -0.504.
With U2C G6A C66U A69G A70G C71U the figure was -0.0248.
With U2G G6A C27U C46U C66U A69G A70U C71U the figure was -0.394; with G6A C27U A43C C46U C66U A69G, -0.188.
On to G6U A69G A70G, for which the “yeast fitness (ln)” value is -0.16.
Turning to G1A U2G G6A C27U C66U A70U C71U, the “yeast fitness (ln)” value was -0.164.
With G6A C27U A43C A69G A70G, the “yeast fitness (ln)” value was -0.264.
As to G1A C27U A43C C66U A70G C71U, the “yeast fitness (ln)” value is -0.32.
With G1A G6A A43C C46U C66A A69G A70G C71U, the “yeast fitness (ln)” value was -0.261.
Turning to G6A C46U C66U, the “yeast fitness (ln)” value came out at 0.00319.
With C46U C66A A69G A70U, the “yeast fitness (ln)” value is -0.0373.
As for U2G G6U C27U A43C C46U C66A A70G C71U, the “yeast fitness (ln)” value was -0.197.
Regarding G1A U2G G6U C27U A43C C46U C66U A69G A70G C71U, the “yeast fitness (ln)” value is -0.475.
As to U2G G6A C66A A70U C71U, the “yeast fitness (ln)” value was -0.123.
Regarding G6U C66U A69G, the “yeast fitness (ln)” value is -0.527.
In the case of U2G C27U C46U C66U A69G A70G C71U, the “yeast fitness (ln)” value was -0.245.
Consider U2G G6A A43C C46U C66U A69G C71U, for which the “yeast fitness (ln)” value is -0.303.
As to A43C C66U, the “yeast fitness (ln)” value is -0.178.
The result for U2C G6U A43C C66A reads -0.135; that for G1A U2C C66A A70U, -0.0191; that for U2C G6U C46U A70G C71U, -0.0274.
In the case of G1A G6A C27U C66U A69G A70U, the “yeast fitness (ln)” value was -0.324.
The result for U2G G6U C27U A43C C46U C66A A70U C71U reads -0.629; that for U2G C27U A70U C71U, -0.0745; that for G6A A43C A69G A70G C71U, -0.305.
Consider G1A U2C G6A A43C C46U A70G, for which the “yeast fitness (ln)” value is -0.0508.
The result for G6U A43C C46U A69G A70G reads -0.232; that for U2G A43C C46U A70G C71U, -0.149.
The result for A70U C71U reads -0.0899; that for U2G G6U A43C A69G C71U, -0.402; that for G1A U2G C27U A43C A69G A70U C71U, -0.353.
On to G1A G6A C27U C46U A70G, for which the “yeast fitness (ln)” value was -0.208.
With G1A U2G G6U A43C C46U A69G A70U C71U the figure was -0.398; with G1A U2G C27U A43C C46U A70U C71U, -0.0479.
As to G1A U2C G6U, the “yeast fitness (ln)” value is -0.00557.
With G1A U2C G6U A69G A70G C71U the figure was -0.367; with G6A C66A A70U C71U, -0.241; with A43C C66A A70G C71U, -0.105.
Turning to G1A G6A A43C C46U C66U A69G A70U, the “yeast fitness (ln)” value is -0.479.
In the case of G1A U2C G6A C27U C46U C66U A69G A70U C71U, the “yeast fitness (ln)” value is -0.327.
On to G1A U2G G6U C46U C66A A69G A70G C71U, for which the “yeast fitness (ln)” value is -0.416.

(Values after the RNAGym collection of RNA variant scans (doi:10.1038/s41586-018-0170-7).)
